Values after ≈ are worked out from the molar mass of the structure shown. One block for each molecule: values may come before it. Active and inactive are the calls of the source. The calls are words filed in the database; no cut-off is given here.
Columns and labels:
A549 [1] = assay: Induction of cell cycle arrest in human A549 cells assessed as increase in cells at G0-G1 phase at GI50 concentration by flow cytometry analysis (reference value: 85.46%); type: functional
SF-295 [2] = assay: Antiproliferative activity against human SF-295 cells assessed as growth inhibition at 10 uM incubated for 48 hrs by SRB method; type: functional; details: read-out: GI
Procedure, shortened: (§1)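 NCI-60 one-dose screen at 10 μM. Cells were grown in RPMI 1640 with 5% FBS and 2 mM L-glutamine and plated at 5000–40 000 cells/well for 24 h. Drug exposure was 48 h at 37 °C, 5% CO2. Cells were fixed with TCA, stained with 0.4% SRB and read at 515 nm. Growth is expressed as percent of untreated control and time-zero plates.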

UACC-62 [3] = assay: Antiproliferative activity against human UACC-62 cells assessed as growth inhibition at 10 uM incubated for 48 hrs by SRB method; type: functional; details: read-out: GI
Procedure, shortened: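 NCI-60 one-dose screen at 10 μM. Cells grown in RPMI 1640 with 5% FBS and 2 mM L-glutamine, plated at 5000–40 000 cells/well and preincubated 24 h at 37 °C, 5% CO2. Drug exposure 48 h. Fixed with TCA and stained with 0.4% SRB, absorbance read at 515 nm. Percent growth calculated against untreated control and time-zero plates.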

[4] = Upregulation of p53 gene expression in human A549 cells assessed as fold increase by qRT-PCR analysis; type: functional
Procedure, shortened: (§2)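 A549/ATCC cells treated, total RNA DNase-treated and checked by 260/280 ratio (1.8–2.1). Reverse transcription with oligo-dT and MuLV RT: 25 °C 10 min, 42 °C 1 h, 99 °C 5 min. qPCR of 40 cycles (95 °C 15 s, 55 °C 30 s, 72 °C 30 s) followed by melt curve. Relative expression by the 2−ΔΔCT method, mean ± SEM.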

SF-295 [5] = assay: Antiproliferative activity against human SF-295 cells assessed as growth inhibition incubated for 48 hrs by SRB method; type: functional
Procedure, shortened: (§3)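 NCI-60 five-dose screen at 0.01, 0.1, 1, 10 and 100 μM, triplicate wells per dose. Cells were in RPMI 1640 with 5% FBS and 2 mM L-glutamine, pre-grown 24 h and then treated for 48 h at 37 °C. Read-out was TCA fixation and SRB absorbance at 515 nm.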

HOP-92 = assay: Antiproliferative activity against human HOP-92 cells assessed as growth inhibition incubated for 48 hrs by SRB method; type: functional; procedure, shortened: as §3
SNB-75 = assay: Antiproliferative activity against human SNB-75 cells assessed as growth inhibition incubated for 48 hrs by SRB method; type: functional; procedure, shortened: as §3
SK-MEL-2 = assay: Antiproliferative activity against human SK-MEL-2 cells assessed as growth inhibition at 10 uM incubated for 48 hrs by SRB method; type: functional; details: read-out: GI; procedure, shortened: as §1
A549 [6] = assay: Induction of cell cycle arrest in human A549 cells assessed as increase in cells at G0-G1 phase at GI50 concentration by flow cytometry analysis (reference value: 85.84%); type: functional
[7] = Upregulation of Bax gene expression in human A549 cells assessed as fold increase by qRT-PCR analysis; type: functional; procedure, shortened: as §2
NCI-H522 = assay: Antiproliferative activity against human NCI-H522 cells assessed as growth inhibition incubated for 48 hrs by SRB method; type: functional; procedure, shortened: as §3
A549 [8] = assay: Induction of cell cycle arrest in human A549 cells assessed as decrease in cells at S phase at GI50 concentration by flow cytometry analysis (reference value: 0.31 to 0.51%); type: functional; set-up: scale not given: the % may be the effect or the level left
SF-268 = assay: Antiproliferative activity against human SF-268 cells assessed as growth inhibition incubated for 48 hrs by SRB method; type: functional; procedure, shortened: as §3
RXF 393 = assay: Antiproliferative activity against human RXF 393 cells assessed as growth inhibition incubated for 48 hrs by SRB method; type: functional; procedure, shortened: as §3
A549 [9] = assay: Induction of cell cycle arrest in human A549 cells assessed as decrease in cells at G2/M phase at GI50 concentration by flow cytometry analysis (reference value: 13.15 to 13.37%); type: functional; set-up: scale not given: the % may be the effect or the level left
HOP-62 = assay: Antiproliferative activity against human HOP-62 cells assessed as growth inhibition at 10 uM incubated for 48 hrs by SRB method; type: functional; details: read-out: GI; procedure, shortened: as §1
SNB-19 = assay: Antiproliferative activity against human SNB-19 cells assessed as growth inhibition at 10 uM incubated for 48 hrs by SRB method; type: functional; details: read-out: GI; procedure, shortened: as §1
UACC-257 = assay: Antiproliferative activity against human UACC-257 cells assessed as growth inhibition incubated for 48 hrs by SRB method; type: functional; procedure, shortened: as §3
Escherichia coli = assay: Antimicrobial activity against Escherichia coli ATCC 25922 by broth microdilution method
Candida albicans = assay: Antimicrobial activity against Candida albicans ATCC 10231 by broth microdilution method
UACC-62 [10] = assay: Antiproliferative activity against human UACC-62 cells assessed as growth inhibition incubated for 48 hrs by SRB method; type: functional
Procedure, shortened: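 NCI-60 five-dose screen at 0.01, 0.1, 1, 10 and 100 μM, triplicate wells per dose. Cells grown in RPMI 1640/5% FBS, preincubated 24 h, then exposed 48 h at 37 °C. TCA fixation, SRB stain, A515.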

Hs-578T = assay: Antiproliferative activity against human Hs-578T cells assessed as growth inhibition incubated for 48 hrs by SRB method
U-251 [11] = assay: Antiproliferative activity against human U-251 cells assessed as growth inhibition at 10 uM incubated for 48 hrs by SRB method; type: functional; details: read-out: GI; procedure, shortened: as §1
OVCAR-8 = assay: Antiproliferative activity against human OVCAR-8 cells assessed as growth inhibition incubated for 48 hrs by SRB method; type: functional; procedure, shortened: as §3
A549 [12] = assay: Induction of cell cycle arrest in human A549 cells assessed as increase in cells at G0-G1 phase at GI50 concentration by flow cytometry analysis (reference value: 85.41%); type: functional
A549 [13] = assay: Downregulation of Bcl-2 gene expression in human A549 cells by qRT-PCR analysis; type: functional, cell-based; procedure, shortened: as §2
U-251 [14] = assay: Antiproliferative activity against human U-251 cells assessed as growth inhibition incubated for 48 hrs by SRB method; type: functional; procedure, shortened: as §3
Staphylococcus aureus [15] = assay: Antimicrobial activity against Staphylococcus aureus ATCC 29213 by broth microdilution method
MDA-MB-231 = assay: Antiproliferative activity against human MDA-MB-231 cells assessed as growth inhibition incubated for 48 hrs by SRB method; details: MDA-MB-231, 48 h
Staphylococcus aureus [16] = assay: Antimicrobial activity against Staphylococcus aureus ATCC 29213; type: functional
Staphylococcus aureus [17] = assay: Antimicrobial activity against Staphylococcus aureus NCTC 8325 incubated for 45 mins; type: functional; details: NCTC 8325, 0.75 h

GI50 (NCI-H522): 4.55 µM
MIC (Escherichia coli): > 1020 µg/mL
MIC (Candida albicans): 512 µg/mL (≈ 1330 µM)
GI50 (OVCAR-8): 6.24 µM
GI50 (U-251 [14]): 6.94 µM
MIC (Staphylococcus aureus [15]): 512 µg/mL (≈ 1330 µM)
GI50 (MDA-MB-231): 6.83 µM
Structure (SMILES): O=C(NC(=S)Nc1ccc(-c2ccc(=O)[nH]n2)cc1)c1cccc(Cl)c1
Activity (A549 [1]): 89.51%
inhibition of growth at 10 µM (SF-295 [2]): 93%
inhibition of growth at 10 µM (UACC-62 [3]): 91%
fold change (FC) [4]: 3
GI50 (SF-295 [5]): 7.23 µM
GI50 (HOP-92): 3.18 µM
GI50 (SNB-75): 3.92 µM
inhibition of growth at 10 µM (SK-MEL-2): 98%
Activity (A549 [6]): 89.87%
fold change (FC) [7]: 3
Activity (A549 [8]): 0.19%
GI50 (SF-268): 6.91 µM
GI50 (RXF 393): 6.6 µM
Activity (A549 [9]): 8.95%
inhibition of growth at 10 µM (HOP-62): 94.6%
inhibition of growth at 10 µM (SNB-19): 91.2%
GI50 (UACC-257): 5.59 µM
GI50 (UACC-62 [10]): 4.07 µM
GI50 (Hs-578T): 5.8 µM
inhibition of growth at 10 µM (U-251 [11]): 96.1%
Activity (A549 [12]): 90.86%
Activity (A549 [13]): Active

Structure (SMILES): O=C(Nc1ccc(Cl)cc1)Nc1ccc(Cl)c(Cl)c1 [TRICLOCARBAN]
MIC (Staphylococcus aureus [16]): 16 µg/mL (≈ 50.7 µM)

MIC (Staphylococcus aureus [17]): 3 µg/mL (≈ 6.45 µM)
MIC (Escherichia coli): 1 µg/mL (≈ 2.15 µM)
MIC (Candida albicans): > 128 µg/mL
MIC (Staphylococcus aureus [15]): 4 µg/mL (≈ 8.61 µM)
Structure (SMILES): CNC(=O)c1cc(Oc2ccc(NC(=O)Nc3ccc(Cl)c(C(F)(F)F)c3)cc2)ccn1 [SORAFENIB]
